Experimental data: article PMC10938568 (Science Advances, 2021)

Assays:
HEK293T cells = assay: LC3 lipidation / GFP-LC3B puncta, WT or ATG13_KO cells; assay type: cell-based, human; conditions: for LC3 lipidation / puncta (in words): HEK293T WT or ATG13_KO, MK6-83 25 μM, C8 2 μM, AZD8055 1 μM
Method in brief: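 HEK293T cells in DMEM with 10% FBS and 1% penicillin/streptomycin at 37°C, 5% CO2, treated over a time course. Lysates denatured in Laemmli buffer at 100°C for 5 min. Immunoblot: primary antibodies in 5% BSA/TBS-0.2% Tween 20 overnight at 4°C; HRP secondaries at 1:20,000 for 1 h at room temperature. GFP-LC3B followed by time-lapse imaging.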

FNIP1/2_DKO HeLa cells = assay: GPNMB protein level; assay type: cell-based; conditions: prolonged treatment; WT or LIR FNIP1 in FNIP1/2_DKO HeLa
Method in brief: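 GPNMB, a TFEB/TFE3 target, was read by Western blot in FNIP1/2_DKO HeLa re-expressing WT or LIR-variant FNIP1 after prolonged stimulation to activate TRPML1. Cells were grown at 37°C in 5% CO2. Lysates were denatured in Laemmli buffer (100°C, 5 min). Primary antibody (1:1000 unless noted) was in 5% BSA/TBS-0.2% Tween 20, overnight at 4°C. HRP secondary was 1:20,000, 1 h at RT.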

TFEB = TFEB activation / nuclear localization; assay type: cell-based
Method in brief: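 FNIP1/2_DKO HeLa expressing WT or LIR FNIP1 were stimulated with two TRPML1-activating agents (2 μM and 1 μM). TFEB was immunostained with primary antibody overnight at 4°C, then Alexa secondary (1:1000) with DAPI for 1 h at RT. TFEB nuclear localization was scored by high-content imaging, ≥1500 cells per condition. Values are means ± SD; unpaired t test.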

FLCN-FNIP1 complex = assay: Co-immunoprecipitation of GABARAP with FLCN-FNIP1; assay type: binding, human; conditions: HEK293T cells, transfected 20 hours
[1] = test system: primary bone marrow–derived macrophages (BMDMs); assay: LC3 puncta in primary BMDMs, ATG16L1 WT or K490A; assay type: cell-based, mouse; conditions: 1 hour
[2] = test system: FLCN-FNIP1 complex in HeLa cells; assay: FLCN-FNIP recruitment to membrane fractions, Western blot; assay type: cell-based; conditions: monensin 1uM, C8 2uM, 30 min; WT or TRPML1_KO HeLa
Method in brief: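 HeLa cells (WT or TRPML1_KO) grown in DMEM with 10% FBS and 1% penicillin/streptomycin at 37°C, 5% CO2. 1.5 × 10^6 cells plated the day before treatment. Membrane fractions prepared with a commercial kit and denatured in Laemmli buffer at 100°C for 5 min. Immunoblot: primary antibodies in 5% BSA/TBS-0.2% Tween 20 at 4°C overnight; HRP secondaries at 1:20,000 for 1 h at room temperature.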

COc1ccc(-c2ccc3c(N4CCOC[C@@H]4C)nc(N4CCOC[C@@H]4C)nc3n2)cc1CO [AZD8055]
LC3 lipidation, sensitivity to BafA1 or PIK-III (in words) (HEK293T cells; BafA1 100 nM, PIK-III 5 μM): sensitive to the VPS34 inhibitor PIK-III and potentiated with the vacuolater ATPase (V-ATPase) inhibitor bafilomycin A1 (BafA1)
LC3 lipidation / puncta (in words) (HEK293T cells): able to regulate LC3 lipidation in WT but not ATG13_KO cells
GPNMB protein levels (in words) (FNIP1/2_DKO HeLa cells): largely suppressed
TFEB activation versus ATG16L1 allele status (in words) (TFEB; ATG16L1_KO HeLa reexpressing ATG16L1 variants): activated TFEB irrespective of ATG16L1 allele status
TFEB activation / nuclear accumulation (in words) (TFEB; HeLa): robust TFEB activation

CO/C1=C\C(C)=C\[C@@H](C)[C@@H](O)[C@@H](C)C/C(C)=C/C=C/[C@H](OC)[C@@H]([C@@H](C)[C@@H](O)[C@H](C)[C@@]2(O)C[C@@H](O)[C@H](C)[C@@H](C(C)C)O2)OC1=O [BafA1, bafilomycin A1]
TFEB activation, effect of BafA1 cotreatment (in words) (TFEB; BafA1 100 nM, acute, HeLa): sufficient to block TFEB activation by TRPML1 agonists; however, it did not affect TFEB activation upon mTOR inhibition

GABARAP: full-length human GABARAP (1 to 117), ATG8 family protein
interaction with FLCN-FNIP1 complex (in words) (FLCN-FNIP1 complex): interacts with GABARAP through LIR-dependent binding

Cc1ccc(S(=O)(=O)Nc2ccccc2N2CCCCC2)s1 [MK6-83]
LC3 lipidation / puncta (in words) (HEK293T cells): rapid conversion of LC3 from its cytoplasmic “I” form to the lipidated, punctate “II” form in both wild-type (WT) and autophagy-deficient cells (ATG13_KO)

CC1=CC(C)(C)N(C(=O)CN2C(=O)c3ccccc3C2=O)c2ccccc21 [ML-SA1]
LC3 lipidation / puncta (in words) (HEK293T cells): rapid conversion of LC3 from its cytoplasmic “I” form to the lipidated, punctate “II” form in both wild-type (WT) and autophagy-deficient cells (ATG13_KO)
LC3 puncta in BMDMs (in words) [1]: unable to induce LC3 puncta in ATG16L1^K490A-expressing cells

CC[C@@]1([C@@H]2O[C@@H]([C@H]3O[C@@](O)(CO)[C@H](C)C[C@@H]3C)C[C@@H]2C)CC[C@H]([C@]2(C)CC[C@]3(C[C@H](O)[C@@H](C)[C@@H]([C@@H](C)[C@@H](OC)[C@H](C)C(=O)O)O3)O2)O1 [monensin]
FLCN-FNIP membrane recruitment (in words) [2]: could induce FLCN-FNIP1 complex sequestration independently of TRPML1
TFEB activation, FNIP1-LIR dependence (in words) (TFEB; FNIP1-WT or FNIP1-LIR in FNIP1/2_DKO HeLa, monensin 1uM, 4 hr): regulated TFEB activation in an FNIP1-LIR domain–dependent manner
